The source made the active and inactive calls. The calls are words filed in the database; no cut-off is given here.
How the values were obtained:
[1] = target: Substance-P receptor (Cavia porcellus) (UniProt P30547); assay: Agonist activity at neurokinin-1 receptor in Hartley guniea pig isolated ileum/Longitudinal Muscle with Myenteric Plexus assessed as inhibition of electrically-stimulated muscle contraction at 30 nM; assay type: tissue-based
[2] = target: T1, Delta-type opioid receptor (Homo sapiens, UniProt P41143); assay: Agonist activity at delta receptor (unknown origin) expressed in HEK293 cells assessed as inhibition of forskolin-induced cAMP accumulation by bioluminescent assay; assay type: functional, cell-based
T1 sequence (P41143 whole entry): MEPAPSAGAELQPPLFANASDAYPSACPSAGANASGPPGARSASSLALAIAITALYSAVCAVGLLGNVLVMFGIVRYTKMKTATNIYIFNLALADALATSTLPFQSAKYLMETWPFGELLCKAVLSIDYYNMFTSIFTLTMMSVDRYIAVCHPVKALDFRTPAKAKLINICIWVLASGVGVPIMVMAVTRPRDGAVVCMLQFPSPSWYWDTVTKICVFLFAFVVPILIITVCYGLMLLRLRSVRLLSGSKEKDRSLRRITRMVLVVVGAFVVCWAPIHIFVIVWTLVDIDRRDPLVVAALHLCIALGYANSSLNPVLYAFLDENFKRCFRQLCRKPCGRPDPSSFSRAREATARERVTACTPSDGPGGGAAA

Mu-type opioid receptor [3] = target: T2, Mu-type opioid receptor (Homo sapiens, UniProt P35372); assay: Binding affinity to mu opioid receptor (unknown origin)
T2 sequence (P35372 whole entry): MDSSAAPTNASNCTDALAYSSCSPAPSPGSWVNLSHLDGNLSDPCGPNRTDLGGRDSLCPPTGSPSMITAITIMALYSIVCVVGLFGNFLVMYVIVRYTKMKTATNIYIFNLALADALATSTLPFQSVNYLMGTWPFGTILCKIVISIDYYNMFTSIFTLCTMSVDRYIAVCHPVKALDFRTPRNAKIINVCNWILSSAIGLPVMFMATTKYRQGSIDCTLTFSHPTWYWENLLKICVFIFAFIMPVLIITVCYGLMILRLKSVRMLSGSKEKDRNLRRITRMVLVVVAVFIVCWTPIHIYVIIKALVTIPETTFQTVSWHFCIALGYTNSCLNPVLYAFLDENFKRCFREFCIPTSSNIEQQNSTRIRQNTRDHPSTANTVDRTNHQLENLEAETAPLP

Rattus norvegicus = species: Rattus norvegicus; assay: Neurotoxicity in Sprague-Dawley rat assessed as motor impairment at 10 ug/5 ul, it by rotarod test; assay type: toxicity, organism-based; settings: in vivo, icv_or_intrathecal
Method in brief: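 Intrathecal catheterized Sprague–Dawley rats given 10 μg in 5 μL; motor function assessed by rotarod.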

Mu-type opioid receptor [4] = target: T2, Mu-type opioid receptor; assay: Agonist activity at mu opioid receptor (unknown origin) expressed in HEK293 cells assessed as inhibition of forskolin-induced cAMP accumulation by bioluminescent assay; assay type: functional, cell-based
[5] = Metabolic stability in rat plasma assessed as compound remaining at 50 ug/ml […] by RP-HPLC assay; assay type: ADME, cell-free; settings: read-out: Stability
[6] = target: Substance-P receptor (Cavia porcellus) (UniProt P30547); assay: Antagonist activity at neurokinin-1 receptor in Hartley guniea pig isolated ileum/Longitudinal Muscle with Myenteric Plexus assessed as inhibition of electrically-stimulated muscle contraction; assay type: tissue-based
[7] = Selectivity ratio of IC50 for mu opioid receptor in Hartley guniea pig isolated ileum to IC50 for delta opioid receptor in ICR mouse isolated vas deferens; assay type: tissue-based
[8] = target: Substance-P receptor (Cavia porcellus) (UniProt P30547); assay: Agonist activity at neurokinin-1 receptor in Hartley guniea pig isolated ileum/Longitudinal Muscle with Myenteric Plexus assessed as inhibition of electrically-stimulated muscle contraction at 100 nM; assay type: tissue-based
Homo sapiens [9] = species: Homo sapiens; assay: Selectivity ratio of IC50 for mu opioid receptor (unknown origin) to IC50 for delta opioid receptor (unknown origin)
Homo sapiens [10] = species: Homo sapiens; assay: Selectivity ratio of Ki for mu opioid receptor (unknown origin) to Ki for delta opioid receptor (unknown origin)
[11] = target: Substance-P receptor (Homo sapiens) (UniProt P25103); assay: Antagonist activity at neurokinin-1 receptor (unknown origin) expressed in CHO cells assessed as inhibition of substance-P induced calcium flux by bioluminescent assay; assay type: functional, cell-based
Substance-P receptor (Homo sapiens), sequence (P25103 whole entry): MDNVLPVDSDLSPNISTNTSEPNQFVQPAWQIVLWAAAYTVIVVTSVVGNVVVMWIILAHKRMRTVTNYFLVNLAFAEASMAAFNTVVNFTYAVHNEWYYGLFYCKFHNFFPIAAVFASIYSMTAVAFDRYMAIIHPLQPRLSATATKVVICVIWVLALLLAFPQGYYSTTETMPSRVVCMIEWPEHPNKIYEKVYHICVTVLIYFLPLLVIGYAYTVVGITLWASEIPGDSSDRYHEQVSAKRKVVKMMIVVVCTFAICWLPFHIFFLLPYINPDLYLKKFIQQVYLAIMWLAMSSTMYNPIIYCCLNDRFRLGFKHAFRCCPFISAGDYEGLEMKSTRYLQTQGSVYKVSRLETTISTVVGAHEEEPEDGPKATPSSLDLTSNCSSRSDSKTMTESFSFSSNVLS

Mu-type opioid receptor [12] = target: Mu-type opioid receptor (Cavia porcellus, UniProt P97266); assay: Agonist activity at mu opioid receptor in Hartley guniea pig isolated ileum assessed as inhibition of electrically-stimulated muscle contraction; assay type: tissue-based
Mu-type opioid receptor (Cavia porcellus, UniProt P97266), sequence (P97266 whole entry): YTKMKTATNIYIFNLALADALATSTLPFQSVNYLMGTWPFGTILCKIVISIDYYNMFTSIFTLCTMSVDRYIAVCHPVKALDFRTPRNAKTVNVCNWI

Substance-P receptor = Substance-P receptor (Rattus norvegicus, UniProt P14600); assay: Displacement of [3H]SP from rat neurokinin-1 receptor expressed in CHO cells incubated for 20 mins by liquid scintillation counting; assay type: cell-based
Substance-P receptor, sequence (P14600 whole entry): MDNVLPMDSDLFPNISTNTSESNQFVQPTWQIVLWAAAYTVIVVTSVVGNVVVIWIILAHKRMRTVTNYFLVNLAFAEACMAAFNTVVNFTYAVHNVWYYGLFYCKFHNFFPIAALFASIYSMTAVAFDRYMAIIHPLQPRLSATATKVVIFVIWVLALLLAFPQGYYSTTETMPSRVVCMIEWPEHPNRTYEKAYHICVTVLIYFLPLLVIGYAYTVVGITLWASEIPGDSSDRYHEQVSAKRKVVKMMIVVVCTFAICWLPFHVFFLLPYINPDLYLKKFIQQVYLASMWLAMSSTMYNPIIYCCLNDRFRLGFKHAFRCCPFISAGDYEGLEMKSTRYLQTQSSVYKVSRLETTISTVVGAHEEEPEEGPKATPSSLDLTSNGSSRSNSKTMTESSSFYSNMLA
Method in brief: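 CHO membranes with human or rat NK1: six compound concentrations in duplicate with 20 μg membrane and 0.5 nM [3H]SP in 50 mM Tris pH 7.4, 5 mM MgCl2 plus peptidase inhibitors; 25 °C, 20 min. Nonspecific binding with 10 μM SP. GF/B filtration (PEI-soaked), scintillation counting.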

[13] = target: Substance-P receptor (Cavia porcellus) (UniProt P30547); assay: Agonist activity at neurokinin-1 receptor in Hartley guniea pig isolated ileum/Longitudinal Muscle with Myenteric Plexus assessed as inhibition of electrically-stimulated muscle contraction at 300 nM; assay type: tissue-based
[14] = target: Substance-P receptor (Cavia porcellus) (UniProt P30547); assay: Agonist activity at neurokinin-1 receptor in Hartley guniea pig isolated ileum assessed as inhibition of electrically-stimulated muscle contraction at 1 uM; assay type: tissue-based; design: scale not given: the % may be the effect or the level left
[15] = target: Delta-type opioid receptor (Mus musculus, UniProt P32300); assay: Agonist activity at delta opioid receptor in ICR mouse isolated vas deferens assessed as inhibition of electrically-stimulated muscle contraction; assay type: tissue-based
Delta-type opioid receptor (Mus musculus, UniProt P32300), sequence (P32300 whole entry): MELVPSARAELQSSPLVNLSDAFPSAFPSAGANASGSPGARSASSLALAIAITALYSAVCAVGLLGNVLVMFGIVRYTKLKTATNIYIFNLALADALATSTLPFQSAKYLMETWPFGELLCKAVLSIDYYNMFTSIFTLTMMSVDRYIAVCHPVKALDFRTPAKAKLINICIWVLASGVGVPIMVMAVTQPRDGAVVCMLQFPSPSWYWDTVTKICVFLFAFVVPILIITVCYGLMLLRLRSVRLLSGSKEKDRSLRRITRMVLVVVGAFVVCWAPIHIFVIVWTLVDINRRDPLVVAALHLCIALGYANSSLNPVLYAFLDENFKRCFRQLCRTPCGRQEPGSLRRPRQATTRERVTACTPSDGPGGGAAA

[16] = target: T1, Delta-type opioid receptor; assay: Binding affinity to delta opioid receptor (unknown origin)
[17] = Half-life in rat plasma at 50 ug/ml by RP-HPLC assay; assay type: ADME, cell-free
Method in brief: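 50 mg/mL DMSO stock diluted 1000-fold into rat plasma (final 50 μg/mL), 37 °C. Aliquots at 0.5–8 h quenched with acetonitrile, centrifuged; parent remaining by RP-HPLC C18. Two independent runs, each in duplicate; half-life from mean of the two.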

Substance-P receptor (Cavia porcellus), sequence (P30547 whole entry): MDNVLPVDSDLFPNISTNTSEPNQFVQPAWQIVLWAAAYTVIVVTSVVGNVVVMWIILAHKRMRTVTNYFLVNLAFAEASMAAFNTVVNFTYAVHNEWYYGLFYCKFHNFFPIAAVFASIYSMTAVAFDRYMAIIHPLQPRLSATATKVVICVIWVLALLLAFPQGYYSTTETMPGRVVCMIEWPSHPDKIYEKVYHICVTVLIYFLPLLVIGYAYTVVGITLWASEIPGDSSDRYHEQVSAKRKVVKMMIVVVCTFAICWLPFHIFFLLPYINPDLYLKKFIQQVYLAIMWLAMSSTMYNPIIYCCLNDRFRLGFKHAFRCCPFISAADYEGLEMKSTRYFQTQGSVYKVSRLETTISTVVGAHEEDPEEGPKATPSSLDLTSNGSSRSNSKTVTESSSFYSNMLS

Cc1cc(O)cc(C)c1C[C@H](N)C(=O)N[C@@H](C)C(=O)NCC(=O)N(C)[C@@H](Cc1ccc(F)cc1)C(=O)N1CCC[C@H]1C(=O)N[C@@H](CC(C)C)C(=O)N[C@@H](Cc1c[nH]c2ccccc12)C(=O)NCc1cc(C(F)(F)F)cc(C(F)(F)F)c1
Activity [1]: inactive

Cc1cc(O)cc(C)c1C[C@H](N)C(=O)N[C@H](C)C(=O)NCC(=O)N(C)[C@@H](Cc1ccccc1)C(=O)N1CCC[C@H]1C(=O)N[C@@H](CC(C)C)C(=O)N[C@@H](Cc1c[nH]c2ccccc12)C(=O)NCc1cc(C(F)(F)F)cc(C(F)(F)F)c1
IC50 [2]: 30 nM
IC50 (Mu-type opioid receptor [3]): 1.66 nM
Activity (Rattus norvegicus): Toxic
IC50 (Mu-type opioid receptor [4]): 39 nM
remaining at 50 ug/ml [5]: 100%

Cc1cc(O)cc(C)c1C[C@H](N)C(=O)N[C@@H](C)C(=O)NCC(=O)N[C@@H](Cc1ccccc1)C(=O)N1CCC[C@H]1C(=O)N[C@@H](CC(C)C)C(=O)N[C@@H](Cc1c[nH]c2ccccc12)C(=O)NCc1cc(C(F)(F)F)cc(C(F)(F)F)c1
Ke [6]: 25 nM
Ratio IC50 [7]: 26
Activity [8]: inactive
Ratio IC50 (Homo sapiens [9]): 6
Ratio Ki (Homo sapiens [10]): 3
Ke [11]: 11 nM

Cc1cc(O)cc(C)c1C[C@H](N)C(=O)N[C@H](C)C(=O)NCC(=O)N[C@@H](Cc1ccccc1)C(=O)N1CCC[C@H]1C(=O)N[C@@H](CC(C)C)C(=O)N[C@@H](Cc1c[nH]c2ccccc12)C(=O)NCc1cc(C(F)(F)F)cc(C(F)(F)F)c1
IC50 ([2]; hek293): 7.2 nM
IC50 (Mu-type opioid receptor [12]): 81 nM
Ki (Substance-P receptor; cho): 27 nM
IC50 (Mu-type opioid receptor [3]): 2.34 nM
Ki (Mu-type opioid receptor [3]): 3 nM
IC50 (Mu-type opioid receptor [4]; hek293): 46 nM

Cc1cc(O)cc(C)c1C[C@H](N)C(=O)N[C@@H](C)C(=O)NCC(=O)N[C@@H](Cc1ccc(Cl)cc1)C(=O)N1CCC[C@H]1C(=O)N[C@@H](CC(C)C)C(=O)N[C@@H](Cc1c[nH]c2ccccc12)C(=O)NCc1cc(C(F)(F)F)cc(C(F)(F)F)c1
Ratio IC50 [7]: 7
Ratio Ki (Homo sapiens [10]): 1
Activity [13]: inactive

Cc1cc(O)cc(C)c1C[C@H](N)C(=O)N[C@H](C)C(=O)NCC(=O)N[C@@H](Cc1ccc(Br)cc1)C(=O)N1CCC[C@H]1C(=O)N[C@@H](CC(C)C)C(=O)N[C@@H](Cc1c[nH]c2ccccc12)C(=O)NCc1cc(C(F)(F)F)cc(C(F)(F)F)c1
IC50 (Mu-type opioid receptor [3]): 11 nM

CC(C)C[C@H](NC(=O)[C@@H]1CCCN1C(=O)[C@H](Cc1ccccc1)N(C)C(=O)CNC(=O)[C@@H](C)NC(=O)[C@@H](N)Cc1ccc(O)cc1)C(=O)N[C@@H](Cc1c[nH]c2ccccc12)C(=O)NCc1cc(C(F)(F)F)cc(C(F)(F)F)c1
IC50 (Mu-type opioid receptor [3]): 89.1 nM

CC(C)C[C@H](NC(=O)[C@@H]1CCCN1C(=O)[C@H](Cc1ccc(F)cc1)NC(=O)CNC(=O)[C@H](C)NC(=O)[C@@H](N)Cc1ccc(O)cc1)C(=O)N[C@@H](Cc1c[nH]c2ccccc12)C(=O)NCc1cc(C(F)(F)F)cc(C(F)(F)F)c1
Activity [1]: inactive

Cc1cc(O)cc(C)c1C[C@H](N)C(=O)N[C@@H](C)C(=O)NCC(=O)N[C@@H](Cc1ccc(I)cc1)C(=O)N1CCC[C@H]1C(=O)N[C@@H](CC(C)C)C(=O)N[C@@H](Cc1c[nH]c2ccccc12)C(=O)NCc1cc(C(F)(F)F)cc(C(F)(F)F)c1
Activity [13]: inactive
Activity [14]: 41%

Cc1cc(O)cc(C)c1C[C@H](N)C(=O)N[C@H](C)C(=O)NCC(=O)N[C@@H](Cc1ccc(I)cc1)C(=O)N1CCC[C@H]1C(=O)N[C@@H](CC(C)C)C(=O)N[C@@H](Cc1c[nH]c2ccccc12)C(=O)NCc1cc(C(F)(F)F)cc(C(F)(F)F)c1
IC50 (Mu-type opioid receptor [3]): 13.2 nM

CC(C)C[C@H](NC(=O)[C@@H]1CCCN1C(=O)[C@H](Cc1ccccc1)NC(=O)CNC(=O)[C@@H](C)NC(=O)[C@@H](N)Cc1ccc(O)cc1)C(=O)N[C@@H](Cc1c[nH]c2ccccc12)C(=O)NCc1cc(C(F)(F)F)cc(C(F)(F)F)c1
IC50 (Mu-type opioid receptor [3]): 20 nM
Ki (Mu-type opioid receptor [3]): 9.5 nM

Cc1cc(O)cc(C)c1C[C@H](N)C(=O)N[C@H](C)C(=O)NCC(=O)N[C@@H](Cc1ccc(F)cc1)C(=O)N1CCC[C@H]1C(=O)N[C@@H](CC(C)C)C(=O)N[C@@H](Cc1c[nH]c2ccccc12)C(=O)NCc1cc(C(F)(F)F)cc(C(F)(F)F)c1
IC50 [2]: 21 nM
IC50 (Mu-type opioid receptor [3]): 1.91 nM
IC50 (Mu-type opioid receptor [4]): 59 nM
IC50 [15]: 2 nM
IC50 [16]: 66.1 nM
half-life at 50 ug/ml [17]: > 12 h
remaining at 50 ug/ml [5]: 100%

CC(C)C[C@H](NC(=O)[C@@H]1CCCN1C(=O)[C@H](Cc1ccccc1)N(C)C(=O)CNC(=O)[C@H](C)NC(=O)[C@@H](N)Cc1ccc(O)cc1)C(=O)N[C@@H](Cc1c[nH]c2ccccc12)C(=O)NCc1cc(C(F)(F)F)cc(C(F)(F)F)c1
Ratio IC50 [7]: 2
Activity [8]: inactive

Cc1cc(O)cc(C)c1C[C@H](N)C(=O)N[C@H](C)C(=O)NCC(=O)N[C@@H](Cc1ccc(Cl)cc1)C(=O)N1CCC[C@H]1C(=O)N[C@@H](CC(C)C)C(=O)N[C@@H](Cc1c[nH]c2ccccc12)C(=O)NCc1cc(C(F)(F)F)cc(C(F)(F)F)c1
IC50 (Mu-type opioid receptor [3]): 4.68 nM

CC(C)C[C@H](NC(=O)[C@@H]1CCCN1C(=O)[C@H](Cc1ccc(F)cc1)NC(=O)CNC(=O)[C@@H](C)NC(=O)[C@@H](N)Cc1ccc(O)cc1)C(=O)N[C@@H](Cc1c[nH]c2ccccc12)C(=O)NCc1cc(C(F)(F)F)cc(C(F)(F)F)c1
Ki (Substance-P receptor): 34 nM
IC50 (Mu-type opioid receptor [3]): 8.32 nM
IC50 [16]: 15.5 nM
Ki [16]: 7 nM
remaining at 50 ug/ml [5]: 100%

Cc1cc(O)cc(C)c1C[C@H](N)C(=O)N[C@@H](C)C(=O)NCC(=O)N[C@@H](Cc1ccc(Br)cc1)C(=O)N1CCC[C@H]1C(=O)N[C@@H](CC(C)C)C(=O)N[C@@H](Cc1c[nH]c2ccccc12)C(=O)NCc1cc(C(F)(F)F)cc(C(F)(F)F)c1
Activity [8]: inactive

Cc1cc(O)cc(C)c1C[C@H](N)C(=O)N[C@H](C)C(=O)NCC(=O)N(C)[C@@H](Cc1ccc(F)cc1)C(=O)N1CCC[C@H]1C(=O)N[C@@H](CC(C)C)C(=O)N[C@@H](Cc1c[nH]c2ccccc12)C(=O)NCc1cc(C(F)(F)F)cc(C(F)(F)F)c1
IC50 (Mu-type opioid receptor [3]): 2.82 nM

Cc1cc(O)cc(C)c1C[C@H](N)C(=O)N[C@@H](C)C(=O)NCC(=O)N[C@@H](Cc1ccc(F)cc1)C(=O)N1CCC[C@H]1C(=O)N[C@@H](CC(C)C)C(=O)N[C@@H](Cc1c[nH]c2ccccc12)C(=O)NCc1cc(C(F)(F)F)cc(C(F)(F)F)c1
Ratio Ki (Homo sapiens [10]): 1
Activity [1]: inactive

Cc1cc(O)cc(C)c1C[C@H](N)C(=O)N[C@@H](C)C(=O)NCC(=O)N(C)[C@@H](Cc1ccccc1)C(=O)N1CCC[C@H]1C(=O)N[C@@H](CC(C)C)C(=O)N[C@@H](Cc1c[nH]c2ccccc12)C(=O)NCc1cc(C(F)(F)F)cc(C(F)(F)F)c1
Activity [1]: inactive

Source: ChEMBL document CHEMBL3734657, “Discovery of Novel Multifunctional Ligands with μ/δ Opioid Agonist/Neurokinin-1 (NK1) Antagonist Activities for the Treatment of Pain” (J Med Chem, 2015)
